From ChEMBL document CHEMBL1156921, “Synthesis and anti-leishmanial activity of heterocyclic betulin derivatives” (Bioorg Med Chem, 2010)

Tests used:
[1] = test system: Leishmania donovani; test: Antiparasitic activity against Leishmania donovani MHOM/SD/1962/1S-Cl2d axenic amastigotes at 50 uM by alamar blue assay; format: functional
[2] = test system: Leishmania donovani; test: Antiparasitic activity against Leishmania donovani MHOM/SD/1962/1S-Cl2d amastigotes in human THP1 cells at 12.5 uM after 48 hrs by microplate reader; format: functional; settings: THP-1, 48 h
[3] = Cytotoxicity against human THP1 cells at 12.5 uM after 48 hrs by alamar blue assay; format: cell-based; settings: THP-1 cells, read-out: INH
How it was run: (§1)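 THP-1 cells in complete RPMI-1640, 10% FCS, added to compounds in medium with DMSO, triplicate, 48 h at 37 °C, 5% CO2; alamarBlue added, 3 h further incubation, fluorescence ex 544/em 590 nm; % growth inhibition.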

[4] = Cytotoxicity against human THP1 cells at 25 uM after 48 hrs by alamar blue assay; format: cell-based; settings: THP-1 cells, read-out: INH; how it was run: as §1
[5] = test system: Leishmania donovani; test: Antiparasitic activity against Leishmania donovani MHOM/SD/1962/1S-Cl2d amastigotes in human THP1 cells at 25 uM after 48 hrs by microplate reader; format: functional; settings: THP-1, 48 h
[6] = Cytotoxicity against human THP1 cells at 50 uM after 48 hrs by alamar blue assay; format: cell-based; settings: THP-1 cells, read-out: INH; how it was run: as §1
[7] = test system: Leishmania donovani; test: Antiparasitic activity against Leishmania donovani MHOM/SD/1962/1S-Cl2d amastigotes in human THP1 cells at 50 uM after 48 hrs by microplate reader; format: functional; settings: THP-1, 48 h
[8] = test system: Leishmania donovani; test: Antiparasitic activity against Leishmania donovani MHOM/SD/1962/1S-Cl2d axenic amastigotes at 15 uM by alamar blue assay; format: functional
[9] = test system: Leishmania donovani; test: Antiparasitic activity against Leishmania donovani MHOM/SD/1962/1S-Cl2d axenic amastigotes at 1 uM by alamar blue assay; format: functional
[10] = test system: Leishmania amazonensis; test: Antiparasitic activity against Leishmania amazonensis assessed as survival index at 68 uM; format: functional
[11] = Toxicity against peritoneal macrophages assessed as survival induces at 136 uM; format: cell-based, Peritoneal macrophage cell; settings: read-out: Survival
[12] = test system: Leishmania amazonensis; test: Antiparasitic activity against Leishmania amazonensis assessed as survival index at 136 uM; format: functional
[13] = Toxicity against peritoneal macrophages assessed as survival induces at 68 uM; format: cell-based, Peritoneal macrophage cell; settings: read-out: Survival
[14] = test system: Leishmania donovani; test: Antileishmanial activity against Leishmania donovani amastigotes; format: functional, organism-based
[15] = test system: Leishmania donovani; test: Antileishmanial activity against Leishmania donovani promastigotes; format: functional, organism-based
[16] = test system: Leishmania donovani; test: Antileishmanial activity against Leishmania donovani infected golden hamster assessed as reduction of parasite burden at 10 mg/kg after 6 weeks; format: functional; design: scale not given: the % may be the effect or the level left

Compound `CC(C)[C@@]12CC[C@]3(COC(=O)c4ccccc4)CC[C@]4(C)C(=C31)[C@H](C[C@@H]1[C@@]3(C)CC[C@H](OC(=O)c5ccccc5)C(C)(C)[C@@H]3CC[C@]14C)n1c(=O)n(-c3ccccc3)c(=O)n12` has an inhibition at 50 µM [1] of 0%.

With `CC(=O)OC[C@]12CC[C@]3(C(C)C)C1=C1[C@H](C[C@@H]4[C@@]5(C)CC[C@H](OC(C)=O)C(C)(C)[C@@H]5CC[C@@]4(C)[C@]1(C)CC2)n1c(=O)n(-c2cccc([N+](=O)[O-])c2)c(=O)n13` the inhibition at 50 µM [1] was 30%.

For `CC(C)[C@@]12CC[C@]3(CO)CC[C@]4(C)C(=C31)[C@H](C[C@@H]1[C@@]3(C)CC[C@H](O)C(C)(C)[C@@H]3CC[C@]14C)n1c(=O)n(C)c(=O)n12`, the inhibition at 50 µM [1] was 50%.

With `CC(=O)OC[C@]12CC[C@]3(C(C)C)C1=C1[C@H](C[C@@H]4[C@@]5(C)CC[C@H](OC(C)=O)C(C)(C)[C@@H]5CC[C@@]4(C)[C@]1(C)CC2)n1c(=O)[nH]c(=O)n13` the inhibition at 12.5 µM [2] was 4.8%, the cytotoxicity at 48 h, 12.5 µM [3] was 0% and the cytotoxicity at 48 h, 25 µM [4] was 2.4%. The inhibition at 50 µM [1] was 88%, the inhibition at 25 µM [5] was 55% and the cytotoxicity at 48 h, 50 µM [6] was 97%.

In the case of `CC(=O)OC[C@]12CC[C@]3(C(C)C)C1=C1[C@H](C[C@@H]4[C@@]5(C)CC[C@H](OC(C)=O)C(C)(C)[C@@H]5CC[C@@]4(C)[C@]1(C)CC2)n1c(=O)n(-c2ccc4c(c2)CCC4)c(=O)n13`, the inhibition at 50 µM [1] is reported as 23%.

With `CC(=O)OC[C@]12CC[C@]3(C(C)C)C1=C1[C@H](C[C@@H]4[C@@]5(C)CC[C@H](OC(C)=O)C(C)(C)[C@@H]5CC[C@@]4(C)[C@]1(C)CC2)n1c(=O)n(C)c(=O)n13` the inhibition at 12.5 µM [2] was 60%, the cytotoxicity at 48 h, 12.5 µM [3] was 39% and the cytotoxicity at 48 h, 25 µM [4] was 78%. It also gave an inhibition at 50 µM [1] of 98% and a cytotoxicity at 48 h, 50 µM [6] of 94%.

With `CC(C)[C@@]12CC[C@]3(COC(=O)C4CCCCC4)CC[C@]4(C)C(=C31)[C@H](C[C@@H]1[C@@]3(C)CC[C@H](OC(=O)C5CCCCC5)C(C)(C)[C@@H]3CC[C@]14C)n1c(=O)n(C(C)(C)C)c(=O)n12` the inhibition at 50 µM [1] was 4.8%.

Work on `CC(=O)OC[C@]12CC[C@]3(C(C)C)C1=C1[C@H](C[C@@H]4[C@@]5(C)CC[C@H](OC(C)=O)C(C)(C)[C@@H]5CC[C@@]4(C)[C@]1(C)CC2)n1c(=O)n(Cc2ccccc2)c(=O)n13` yielded an inhibition at 50 µM [1] of 25%.

`COc1cccc(-n2c(=O)n3n(c2=O)[C@]2(C(C)C)CC[C@]4(COC(C)=O)CC[C@]5(C)C(=C42)[C@@H]3C[C@@H]2[C@@]3(C)CC[C@H](OC(C)=O)C(C)(C)[C@@H]3CC[C@]25C)c1` showed an inhibition at 50 µM [1] of 44%.

Work on `CC(=O)OC[C@]12CC[C@]3(C(C)C)C1=C1[C@H](C[C@@H]4[C@@]5(C)CC[C@H](OC(C)=O)C(C)(C)[C@@H]5CC[C@@]4(C)[C@]1(C)CC2)n1c(=O)n(-c2ccc(F)cc2)c(=O)n13` yielded an inhibition at 50 µM [1] of 48%.

`CC(=O)OC[C@]12CC[C@]3(C(C)C)C1=C1[C@H](C[C@@H]4[C@@]5(C)CC[C@H](OC(C)=O)C(C)(C)[C@@H]5CC[C@@]4(C)[C@]1(C)CC2)n1c(=O)n(-c2ccc(Cl)cc2)c(=O)n13` gave an inhibition at 50 µM [1] of 30%.

`CC(=O)OC[C@]12CC[C@]3(C(C)C)C1=C1[C@H](C[C@@H]4[C@@]5(C)CC[C@H](OC(C)=O)C(C)(C)[C@@H]5CC[C@@]4(C)[C@]1(C)CC2)n1c(=O)n(-c2ccc(C(C)=O)cc2)c(=O)n13` gave an inhibition at 50 µM [1] of 45%.

In the case of `CC(=O)OC[C@]12CC[C@]3(C(C)C)C1=C1[C@H](C[C@@H]4[C@@]5(C)CC[C@H](OC(C)=O)C(C)(C)[C@@H]5CC[C@@]4(C)[C@]1(C)CC2)n1c(=O)n(-c2cccc4ccccc24)c(=O)n13`, the inhibition at 50 µM [1] is reported as 58%.

Work on `CC(=O)OC[C@]12CC[C@]3(C(C)C)C1=C1[C@H](C[C@@H]4[C@@]5(C)CC[C@H](OC(C)=O)C(C)(C)[C@@H]5CC[C@@]4(C)[C@]1(C)CC2)n1c(=O)n(-c2ccccc2)c(=O)n13` yielded an inhibition at 50 µM [1] of 36%.

`CC(C)[C@@]12CC[C@]3(CO)CC[C@]4(C)C(=C31)[C@H](C[C@@H]1[C@@]3(C)CC[C@H](O)C(C)(C)[C@@H]3CC[C@]14C)n1c(=O)n(-c3ccccc3)c(=O)n12` showed an inhibition at 50 µM [1] of 48%.

For `CCCCn1c(=O)n2n(c1=O)[C@]1(C(C)C)CC[C@]3(COC(C)=O)CC[C@]4(C)C(=C31)[C@@H]2C[C@@H]1[C@@]2(C)CC[C@H](OC(C)=O)C(C)(C)[C@@H]2CC[C@]14C`, the inhibition at 50 µM [1] was 49%.

Compound `CCn1c(=O)n2n(c1=O)[C@]1(C(C)C)CC[C@]3(COC(C)=O)CC[C@]4(C)C(=C31)[C@@H]2C[C@@H]1[C@@]2(C)CC[C@H](OC(C)=O)C(C)(C)[C@@H]2CC[C@]14C` has an inhibition at 12.5 µM [2] of 0%, a cytotoxicity at 48 h, 12.5 µM [3] of 8.5% and a cytotoxicity at 48 h, 25 µM [4] of 13%. It also gave an inhibition at 50 µM [1] of 88%, an inhibition at 25 µM [5] of 53% and a cytotoxicity at 48 h, 50 µM [6] of 48%.

Work on `CCC(=O)OC[C@]12CC[C@]3(C(C)C)C1=C1[C@H](C[C@@H]4[C@@]5(C)CC[C@H](OC(=O)CC)C(C)(C)[C@@H]5CC[C@@]4(C)[C@]1(C)CC2)n1c(=O)n(C)c(=O)n13` yielded an inhibition at 50 µM [7] of 83%, an inhibition at 12.5 µM [2] of 18% and a cytotoxicity at 48 h, 12.5 µM [3] of 5%. For the same compound, the cytotoxicity at 48 h, 25 µM [4] was 15%, the inhibition at 50 µM [1] was 93% and the inhibition at 25 µM [5] was 55%. For the same compound, the cytotoxicity at 48 h, 50 µM [6] was 16%.

`CCCC(=O)OC[C@]12CC[C@]3(C(C)C)C1=C1[C@H](C[C@@H]4[C@@]5(C)CC[C@H](OC(=O)CCC)C(C)(C)[C@@H]5CC[C@@]4(C)[C@]1(C)CC2)n1c(=O)n(C)c(=O)n13` showed an inhibition at 15 µM [8] of 26%.

Work on `CC(C)[C@@]12CC[C@]3(COC(=O)C4CCCCC4)CC[C@]4(C)C(=C31)[C@H](C[C@@H]1[C@@]3(C)CC[C@H](OC(=O)C5CCCCC5)C(C)(C)[C@@H]3CC[C@]14C)n1c(=O)n(C)c(=O)n12` yielded an inhibition at 50 µM [1] of 5.5%.

In the case of `CC(C)[C@@]12CC[C@]3(COC(=O)c4ccccc4)CC[C@]4(C)C(=C31)[C@H](C[C@@H]1[C@@]3(C)CC[C@H](OC(=O)c5ccccc5)C(C)(C)[C@@H]3CC[C@]14C)n1c(=O)n(C)c(=O)n12`, the inhibition at 50 µM [1] is reported as 0%.

`CC(C)C(=O)OC[C@]12CC[C@]3(C(C)C)C1=C1[C@H](C[C@@H]4[C@@]5(C)CC[C@H](OC(=O)C(C)C)C(C)(C)[C@@H]5CC[C@@]4(C)[C@]1(C)CC2)n1c(=O)n(C)c(=O)n13` gave an inhibition at 15 µM [8] of 19%.

For `C[C@@H]1[C@H](O)[C@@H](C)/C=C/C=C/C=C/C=C/C=C/C=C/C=C/[C@H](O[C@@H]2O[C@H](C)[C@@H](O)[C@H](N)[C@@H]2O)C[C@@H]2O[C@](O)(C[C@@H](O)C[C@@H](O)[C@H](O)CC[C@@H](O)C[C@@H](O)CC(=O)O[C@H]1C)C[C@H](O)[C@H]2C(=O)O` [AMPHOTERICIN B], the inhibition at 1 µM [9] was greater than 90%.

`C=C(C)[C@@H]1CC[C@]2(C=O)CC[C@]3(C)[C@H](CC[C@@H]4[C@@]5(C)CC[C@H](O)C(C)(C)[C@@H]5CC[C@]43C)[C@@H]12` [BETULINALDEHYDE] showed a survival at 68 µM [10] of 42%, a viability at 136 µM [11] of 70% and a survival at 136 µM [12] of 12%. The viability at 68 µM [13] was 80%.

Compound `C=C(C)[C@@H]1CC[C@]2(C(=O)O)CC[C@]3(C)[C@H](CC[C@@H]4[C@@]5(C)CC[C@H](O)C(C)(C)[C@@H]5CC[C@]43C)[C@@H]12` [BETULINIC ACID] has an IC50 [14] of 4.1 µM, an IC50 [15] of 2.6 µM and an Activity [16] of 92%.
